Measurements published in ChEMBL document CHEMBL4725387, “Synthesis and pharmacological evaluation of piperidine (piperazine)-amide substituted derivatives as multi-target antipsychotics” (Bioorg Med Chem Lett, 2020).

What was measured:
[1] = target: 5-hydroxytryptamine receptor 2A (Homo sapiens, UniProt P28223); test: Binding affinity to 5HT2A receptor (unknown origin)
[2] = target: 5-hydroxytryptamine receptor 6 (Homo sapiens, UniProt P50406); test: Binding affinity to 5HT6 receptor (unknown origin)
5-hydroxytryptamine receptor 6, sequence (P50406 whole entry): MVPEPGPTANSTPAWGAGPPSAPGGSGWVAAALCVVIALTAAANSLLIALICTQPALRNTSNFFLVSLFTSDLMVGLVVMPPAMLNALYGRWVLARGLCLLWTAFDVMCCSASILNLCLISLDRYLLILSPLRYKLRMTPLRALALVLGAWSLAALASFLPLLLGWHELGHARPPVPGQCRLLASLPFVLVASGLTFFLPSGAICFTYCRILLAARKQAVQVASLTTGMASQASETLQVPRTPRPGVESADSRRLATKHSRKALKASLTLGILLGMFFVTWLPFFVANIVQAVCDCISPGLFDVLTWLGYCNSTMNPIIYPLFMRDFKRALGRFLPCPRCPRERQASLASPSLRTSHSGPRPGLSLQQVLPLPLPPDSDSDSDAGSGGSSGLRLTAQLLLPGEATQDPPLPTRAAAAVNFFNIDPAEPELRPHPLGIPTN
How it was run: (§1)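 Radioligand displacement binding. Ki is the mean ± SEM of three experiments.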

[3] = target: T1, Alpha-2A adrenergic receptor (Homo sapiens, UniProt P08913); test: Binding affinity to alpha2 adrenergic receptor (unknown origin); how it was run: as §1
T1 sequence (P08913 whole entry): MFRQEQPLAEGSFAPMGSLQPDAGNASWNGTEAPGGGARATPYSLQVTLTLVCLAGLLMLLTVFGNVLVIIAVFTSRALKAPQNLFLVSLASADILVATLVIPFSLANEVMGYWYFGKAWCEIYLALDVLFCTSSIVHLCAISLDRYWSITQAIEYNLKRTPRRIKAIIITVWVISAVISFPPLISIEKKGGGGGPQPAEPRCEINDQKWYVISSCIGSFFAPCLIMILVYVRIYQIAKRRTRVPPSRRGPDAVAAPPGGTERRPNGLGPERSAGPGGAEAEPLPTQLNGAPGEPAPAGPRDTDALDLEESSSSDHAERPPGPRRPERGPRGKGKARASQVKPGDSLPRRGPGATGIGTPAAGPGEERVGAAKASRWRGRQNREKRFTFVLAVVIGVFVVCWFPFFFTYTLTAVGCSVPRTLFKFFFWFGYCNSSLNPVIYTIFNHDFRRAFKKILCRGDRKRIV

Histamine H1 receptor = Histamine H1 receptor (Homo sapiens, UniProt P35367); test: Binding affinity to H1 receptor (unknown origin); assay type: ADME
Histamine H1 receptor, sequence (P35367 whole entry): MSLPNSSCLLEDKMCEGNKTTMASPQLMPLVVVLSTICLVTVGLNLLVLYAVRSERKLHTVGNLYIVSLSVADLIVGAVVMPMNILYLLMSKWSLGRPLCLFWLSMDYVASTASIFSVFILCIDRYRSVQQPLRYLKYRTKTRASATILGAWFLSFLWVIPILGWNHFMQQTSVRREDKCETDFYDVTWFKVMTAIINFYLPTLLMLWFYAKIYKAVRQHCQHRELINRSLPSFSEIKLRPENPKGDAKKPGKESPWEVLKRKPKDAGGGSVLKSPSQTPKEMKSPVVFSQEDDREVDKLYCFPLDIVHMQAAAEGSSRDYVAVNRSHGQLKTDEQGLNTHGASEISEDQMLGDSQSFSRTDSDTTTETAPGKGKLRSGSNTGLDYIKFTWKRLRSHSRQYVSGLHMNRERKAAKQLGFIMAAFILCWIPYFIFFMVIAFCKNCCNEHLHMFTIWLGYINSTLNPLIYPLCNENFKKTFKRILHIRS

Mus musculus = test: Antipsychotic activity in po dosed mouse assessed as suppression of apomorphine-induced climbing behaviour; assay type: functional
How it was run: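 Mice climbing induced by apomorphine 1.0 mg/kg sc. Test article given po at 0.01, 0.03, 0.1, 0.3 and 1.0 mg/kg in 30% PEG 400. ED50 reported with 95% confidence limits.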

Rattus norvegicus = test: Antipsychotic activity in po dosed rat assessed as suppression in conditioned avoidance response measured after 90 mins by CAR test; assay type: functional
How it was run: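 Rat conditioned avoidance responding tested 90 min after a single oral dose of 0.05, 0.15, 0.45 or 1.35 mg/kg in 30% PEG 400. n = 10 per group. Mean ± SEM, compared with vehicle (P < 0.05). ED50 reported.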

[4] = Induction of catalepsy in po dosed mouse by vertical grid and elevated bar test; assay type: organism-based; conditions: in vivo
How it was run: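 Mouse catalepsy scored by vertical grid and elevated bar tests. Oral doses of 1, 5, 15, 45 and 100 mg/kg in 30% PEG 400. ED50 reported with 95% confidence limits.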

[5] = Therapeutic index, ratio of ED50 for induction of catalepsy in po dosed mouse to ED50 for antipsychotic activity in po dosed mouse assessed as suppression of apomorphine-induced climbing; assay type: toxicity, organism-based; conditions: in vivo, read-out: Ratio ED50
How it was run: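 Therapeutic index is the catalepsy ED50 divided by the efficacy ED50 from the apomorphine climbing or MK-801 hyperactivity model. All were oral dosing in mice, vehicle 30% PEG 400.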

[6] = Tmax in rat at 10 mg/kg, po; assay type: ADME, organism-based; conditions: in vivo
How it was run: (§2)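 Male rats, n = 6 per group, given a single oral dose of 10 mg/kg. PK parameters taken from serum concentration–time profiles: Cmax, Tmax, t1/2, AUC0-t, AUC0-∞, CL/F, F%.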

[7] = Half life in rat at 10 mg/kg, po; assay type: ADME, organism-based; conditions: in vivo; how it was run: as §2
[8] = AUC (0 to t) in rat at 10 mg/kg, po; assay type: ADME, organism-based; set-up: dose 10 mg/kg; conditions: in vivo; how it was run: as §2
[9] = AUC (0 to infinity) in rat at 10 mg/kg, po; assay type: ADME, organism-based; set-up: route oral, time infinity, dose 10 mg/kg; conditions: in vivo; how it was run: as §2
[10] = Apparent oral clearance in rat at 10 mg/kg, po; assay type: ADME, organism-based; conditions: in vivo; how it was run: as §2
[11] = Oral bioavailability in rat at 10 mg/kg; assay type: ADME, organism-based; conditions: in vivo; how it was run: as §2
[12] = Half life in rat at 3 mg/kg, iv; assay type: ADME, organism-based; conditions: in vivo
How it was run: (§3)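 Male rats, n = 6 per group, given a single intravenous dose of 3 mg/kg. PK parameters taken from serum concentration–time profiles: t1/2, AUC0-t, AUC0-∞, clearance.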

[13] = AUC (0 to t) in rat at 3 mg/kg, iv; assay type: ADME, organism-based; set-up: dose 3 mg/kg; conditions: in vivo; how it was run: as §3
[14] = […] in rat at 3 mg/kg, iv; assay type: ADME, organism-based; conditions: in vivo; how it was run: as §3

5-hydroxytryptamine receptor 2A, sequence (P28223 whole entry): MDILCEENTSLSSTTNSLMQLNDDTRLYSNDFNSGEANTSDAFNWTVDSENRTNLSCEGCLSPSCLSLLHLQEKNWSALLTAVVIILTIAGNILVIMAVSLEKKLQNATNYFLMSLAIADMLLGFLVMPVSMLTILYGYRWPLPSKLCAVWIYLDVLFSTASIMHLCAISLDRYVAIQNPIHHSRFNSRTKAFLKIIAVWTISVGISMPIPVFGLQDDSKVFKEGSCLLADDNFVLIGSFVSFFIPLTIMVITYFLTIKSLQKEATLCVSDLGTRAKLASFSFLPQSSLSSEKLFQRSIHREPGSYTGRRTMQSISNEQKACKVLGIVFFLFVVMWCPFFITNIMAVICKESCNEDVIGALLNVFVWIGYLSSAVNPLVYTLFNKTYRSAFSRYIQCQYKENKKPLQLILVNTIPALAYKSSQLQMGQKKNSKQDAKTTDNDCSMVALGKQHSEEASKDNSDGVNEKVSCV

## CC(=O)Nc1ccc(OCCCN2CCC(c3noc4cc(F)ccc34)CC2)cc1
[1]
  Ki: 7.8 nM
[2]
  Ki: 12.9 nM
[3]
  Ki: 16.3 nM
Histamine H1 receptor
  Ki: 2140 nM
Mus musculus
  ED50: 0.28 mg/kg
Rattus norvegicus
  Activity: Dose-dependent effect
Rattus norvegicus; 1.5 h
  ED50: 0.28 mg/kg
[4]
  ED50: 25.2 mg/kg
[5]
  selectivity ratio: 90
[6]
  Tmax: 7 h
[7]
  half-life: 3.34 h
[8]
  AUC(0-t): 9490 ng·h/mL
[9]
  AUC: 9638.27 ng·h/mL
[10]
  CL/F: 0.173 mL/min
[11]
  F: 31.04%
[12]
  half-life: 3.68 h
[13]
  AUC(0-t): 879 ng·h/mL
[14]
  CL/F: 3.22 mL/h
